Test results published in ChEMBL document CHEMBL3797090, “One-pot synthesis of 1,4-dihydroxy-2-((E)-1-hydroxy-4-phenylbut-3-enyl)anthracene-9,10-diones as novel shikonin analogs and evaluation of their antiproliferative activities” (Bioorg Med Chem Lett, 2016).

Key:
MDA-MB-231 [1] = test: Cytotoxicity against human MDA-MB-231 cells assessed as cell viability at 33.3 uM after 72 hrs by cell titer glo assay; assay type: functional; conditions: MDA-MB-231, 72 h, read-out: Activity
Summary of the method: (§1)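 The highest concentration tested was 33.3 μM, in a series running down to 0.0152 μM. Results came from three independent experiments.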

[2] = Cytotoxicity against human MCF10 cells assessed as cell viability at 33.3 uM after 72 hrs by cell titer glo assay; assay type: cell-based; conditions: read-out: Activity; summary of the method: as §1
MCF7 [3] = test: Cytotoxicity against human MCF7 cells assessed as cell viability at 33.3 uM after 72 hrs by cell titer glo assay; assay type: functional; conditions: MCF7, 72 h, read-out: Activity; summary of the method: as §1
[4] = Cytotoxicity against human MIAPaCa2 cells assessed as cell viability at 33.3 uM after 72 hrs by cell titer glo assay; assay type: functional; conditions: MIA PaCa-2, 72 h, read-out: Activity; summary of the method: as §1
HeLa [5] = test: Cytotoxicity against human HeLa cells assessed as reduction in cell growth after 72 hrs by cell titer glo assay; assay type: functional, cell-based
MCF7 [6] = test: Cytotoxicity against human MCF7 cells assessed as reduction in cell growth after 72 hrs by cell titer glo assay; assay type: functional, cell-based; conditions: MCF7, 72 h
Summary of the method: (§2)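 IC50, the concentration giving 50% inhibition of cell growth, was read from plots of inhibition against concentration. Values were calculated from three independent experiments.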

[7] = Cytotoxicity against human MIAPaCa2 cells assessed as reduction in cell growth after 72 hrs by cell titer glo assay; assay type: functional, cell-based; conditions: MIA PaCa-2, 72 h
MDA-MB-231 [8] = test: Cytotoxicity against human MDA-MB-231 cells assessed as reduction in cell growth after 72 hrs by cell titer glo assay; assay type: functional, cell-based; conditions: MDA-MB-231, 72 h; summary of the method: as §2
MCF10 = test: Cytotoxicity against human MCF10 cells assessed as reduction in cell growth after 72 hrs by cell titer glo assay; assay type: cell-based; conditions: MCF10, 72 h
Summary of the method: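 Non-tumour mammary epithelial cells exposed to an 8-point series (33.3, 11.1, 3.7, 1.23, 0.41, 0.137, 0.0457, 0.0152 μM). IC50 is the concentration giving 50% growth inhibition, read from the plot of inhibition against concentration and calculated from three independent experiments.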

HeLa [9] = test: Cytotoxicity against human HeLa cells assessed as cell viability at 33.3 uM after 72 hrs by cell titer glo assay; assay type: functional; conditions: read-out: Activity; summary of the method: as §1

## COc1ccccc1/C=C/CC(O)c1cc(O)c2c(c1O)C(=O)c1ccccc1C2=O (stereo unspecified)
MDA-MB-231 [1]
  viability at 33.3 µM: > 50%
[2]
  viability at 72 h, 33.3 µM: > 50%
MCF7 [3]
  viability at 33.3 µM: > 50%
[4]
  viability at 33.3 µM: > 50%
HeLa [5]
  IC50: 29 µM

## Cc1ccccc1/C=C/CC(O)c1cc(O)c2c(c1O)C(=O)c1ccccc1C2=O (stereo unspecified)
MCF7 [6]
  IC50: 32.8 µM
MDA-MB-231 [1]
  viability at 33.3 µM: > 50%
[7]
  IC50: 26.1 µM
[2]
  viability at 72 h, 33.3 µM: > 50%
HeLa [5]
  IC50: 28.3 µM

## O=C1c2ccccc2C(=O)c2c(O)c(C(O)C/C=C/c3ccc(Cl)cc3)cc(O)c21 (stereo unspecified)
MCF7 [6]
  IC50: 32.3 µM
[7]
  IC50: 27.4 µM
[2]
  viability at 72 h, 33.3 µM: > 50%
HeLa [5]
  IC50: 27.4 µM
MDA-MB-231 [8]
  IC50: 28.5 µM

## Cc1cccc(/C=C/CC(O)c2cc(O)c3c(c2O)C(=O)c2ccccc2C3=O)c1 (stereo unspecified)
MCF7 [6]
  IC50: 32.8 µM
MDA-MB-231 [1]
  viability at 33.3 µM: > 50%
[7]
  IC50: 28.5 µM
[2]
  viability at 72 h, 33.3 µM: > 50%
HeLa [5]
  IC50: 27.2 µM

## O=C1c2ccccc2C(=O)c2c(O)c(C(O)C/C=C/c3ccccc3Cl)cc(O)c21 (stereo unspecified)
MCF7 [6]
  IC50: 31.5 µM
[2]
  viability at 72 h, 33.3 µM: > 50%
[4]
  viability at 33.3 µM: > 50%
HeLa [5]
  IC50: 27.2 µM

## COc1cccc(/C=C/CC(O)c2cc(O)c3c(c2O)C(=O)c2ccccc2C3=O)c1 (stereo unspecified)
MDA-MB-231 [1]
  viability at 33.3 µM: > 50%
[7]
  IC50: 27.1 µM
[2]
  viability at 72 h, 33.3 µM: > 50%
MCF7 [3]
  viability at 33.3 µM: > 50%
HeLa [5]
  IC50: 28 µM

## COc1cccc2c1C(=O)c1c(O)c3c(c(O)c1C2=O)C[C@@](O)(C(=O)CO)C[C@@H]3O[C@H]1C[C@H](N)[C@H](O)[C@H](C)O1 [DOXORUBICIN]
MDA-MB-231 [8]
  IC50: 0.16 µM
MCF10
  IC50: 0.16 µM

## O=C1C2=C(C(=O)c3ccccc31)C(O)C1=C(O)CC(c3ccccc3)C1=C2O (stereo unspecified)
[7]
  IC50: 27.7 µM
[2]
  viability at 72 h, 33.3 µM: > 50%
MCF7 [3]
  viability at 33.3 µM: > 50%
HeLa [5]
  IC50: 29.2 µM
MDA-MB-231 [8]
  IC50: 28.8 µM

## CC(C)=CC[C@@H](O)C1=CC(=O)c2c(O)ccc(O)c2C1=O [SHIKONIN]
MCF7 [6]
  IC50: 5.49 µM
[7]
  IC50: 0.04 µM
HeLa [5]
  IC50: 6.42 µM
MDA-MB-231 [8]
  IC50: 3.94 µM
MCF10
  IC50: 4.56 µM

## O=C1c2ccccc2C(=O)c2c(O)c(C(O)C/C=C/c3ccccc3)cc(O)c21 (stereo unspecified)
MDA-MB-231 [1]
  viability at 33.3 µM: > 50%
[2]
  viability at 72 h, 33.3 µM: > 50%
MCF7 [3]
  viability at 33.3 µM: > 50%
[4]
  viability at 33.3 µM: > 50%
HeLa [5]
  IC50: 18.6 µM

## Cc1ccc(/C=C/CC(O)c2cc(O)c3c(c2O)C(=O)c2ccccc2C3=O)cc1 (stereo unspecified)
MDA-MB-231 [1]
  viability at 33.3 µM: > 50%
[2]
  viability at 72 h, 33.3 µM: > 50%
MCF7 [3]
  viability at 33.3 µM: > 50%
[4]
  viability at 33.3 µM: > 50%
HeLa [5]
  IC50: 29 µM

## COc1ccc(/C=C/CC(O)c2cc(O)c3c(c2O)C(=O)c2ccccc2C3=O)cc1 (stereo unspecified)
MCF7 [6]
  IC50: 32.8 µM
[7]
  IC50: 26.3 µM
[2]
  viability at 72 h, 33.3 µM: > 50%
HeLa [5]
  IC50: 24.1 µM
MDA-MB-231 [8]
  IC50: 26.9 µM

## O=C1c2ccccc2C(=O)c2c(O)c(C(O)C/C=C/c3cccc(F)c3)cc(O)c21 (stereo unspecified)
MCF7 [6]
  IC50: 32.1 µM
[7]
  IC50: 26.3 µM
[2]
  viability at 72 h, 33.3 µM: > 50%
HeLa [5]
  IC50: 25.2 µM
MDA-MB-231 [8]
  IC50: 26.5 µM

## O=C1c2ccccc2C(=O)c2c(O)c(C(O)C/C=C/c3ccc(Br)cc3)cc(O)c21 (stereo unspecified)
MDA-MB-231 [1]
  viability at 33.3 µM: > 50%
[2]
  viability at 72 h, 33.3 µM: > 50%
MCF7 [3]
  viability at 33.3 µM: > 50%
[4]
  viability at 33.3 µM: > 50%
HeLa [9]
  viability at 33.3 µM: > 50%

## O=C1c2ccccc2C(=O)c2c(O)c(C(O)C/C=C/c3ccccc3Br)cc(O)c21 (stereo unspecified)
MCF7 [6]
  IC50: 31.1 µM
[7]
  IC50: 27.1 µM
[2]
  viability at 72 h, 33.3 µM: > 50%
HeLa [5]
  IC50: 25.6 µM
MDA-MB-231 [8]
  IC50: 30.7 µM

## O=C1c2ccccc2C(=O)c2c(O)c(C(O)C/C=C/c3ccccc3F)cc(O)c21 (stereo unspecified)
[7]
  IC50: 27.3 µM
[2]
  viability at 72 h, 33.3 µM: > 50%
MCF7 [3]
  viability at 33.3 µM: > 50%
HeLa [5]
  IC50: 28.7 µM
MDA-MB-231 [8]
  IC50: 29.2 µM

## O=C1c2ccccc2C(=O)c2c(O)c(C(O)C/C=C/c3ccc(F)cc3)cc(O)c21 (stereo unspecified)
MCF7 [6]
  IC50: 28.5 µM
[7]
  IC50: 23.2 µM
[2]
  viability at 72 h, 33.3 µM: > 50%
HeLa [5]
  IC50: 32.9 µM
MDA-MB-231 [8]
  IC50: 28 µM

## O=C1c2ccccc2C(=O)c2c(O)c(C(O)C/C=C/c3cccc(Br)c3)cc(O)c21 (stereo unspecified)
MCF7 [6]
  IC50: 31.7 µM
MDA-MB-231 [1]
  viability at 33.3 µM: > 50%
[7]
  IC50: 27.6 µM
[2]
  viability at 72 h, 33.3 µM: > 50%
HeLa [5]
  IC50: 29.1 µM

## O=C1c2ccccc2C(=O)c2c(O)c(C(O)C/C=C/c3cccc(Cl)c3)cc(O)c21 (stereo unspecified)
MCF7 [6]
  IC50: 32.2 µM
[7]
  IC50: 26.4 µM
[2]
  viability at 72 h, 33.3 µM: > 50%
HeLa [5]
  IC50: 25.8 µM
MDA-MB-231 [8]
  IC50: 31.2 µM
